# HNF4A DNA FP – change in binding of human HNF4A to DNA, primary screen, biochemical, fluorescence polarization, FITC-DNA; Hepatocyte nuclear factor 4-alpha (Homo sapiens), P41235; 1 h; activity change, % at 10 µM; hit rate 0.3% among 360,000; in the data active = activity change above about 30%, passing the limit was not always enough
# TPT1 inh – Candida albicans TPT1 enzyme inhibitors, primary screen, biochemical, fluorescence polarization | tRNA 2'-phosphotransferase TPT1 (Candida albicans SC5314) | AID 1962, 2009 | hit rate 0.81% among 300,000 | inhibition, % at 5 µM | recombinant caTPT1, FP RNA substrate dephosphorylation;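 active = inhibition above the mean of all tested compounds plus 3 SD, set per screening campaign, cut at about 24% in these data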;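 note: plate controls were DMSO alone for no effect and ferristatin control at 100 nM for full effect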
# SENP1 inh – human SENP1 catalytic domain inhibitors, primary screen, biochemical, FRET, uHTS; Sentrin-specific protease 1 (Homo sapiens), Q9P0U3; recombinant SENP1 catalytic domain, CyPet-SUMO1-YPet FRET cleavage; inhibition, % at 10 µM; hit rate 0.21% among 360,000; AID 624204, 2012;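 active = inhibition at least 30% at 10 µM, raw YFP signal under a set limit, fluorescence ratio 0.5 to 1.5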;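 note: 0% = enzyme with DMSO and 100% = no enzyme wells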
#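 Test system: hSENP1 catalytic domain, recombinant; Amount: 20 pM final SENP1 enzyme; Medium: Tris pH 8 buffer plus EDTA, NaCl, BME, BSA, NP40, catalase; Schedule: 50 min enzyme reaction, room temperature, light-protected; Technique: FRET fluorescence in CFP and YFP emission channels; Controls: no-enzyme wells low, DMSO-plus-enzyme wells high control.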
# ATG4B inh – ATG4B protease inhibitors, primary screen, biochemical, fluorescence, uHTS; Cysteine protease ATG4B (Homo sapiens), Q9Y4P1; ATG4B cleavage of LC3-PLA2, NBD-HPC fluorescence, 1 h; inhibition, % at 8.33 µM; hit rate 0.51% among 340,000; AID 504462, 2011
# CSN deneddyl inh – inhibitors of CSN-mediated cullin deneddylation, primary screen, biochemical, fluorescence polarization, uHTS | COP9 signalosome complex subunit 5 (Homo sapiens), Q92905 | Purified CSN, SCF-Nedd8-OG deneddylation | inhibition, % at 12.5 µM | hit rate 0.38% among 360,000;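 active = pattern-corrected inhibition above about 35%, with an unprinted fluorescence ratio check between 0.5 and 1.5, limit read from the data, passing the limit was not always enough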;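 note: 0% = enzyme with substrate and 100% = substrate without enzyme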
#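 Schedule: reaction 90 min, room temperature / Assay system: HEK293T-derived human Csn5 enzyme / Input: Csn5 at 0.24 nM final / Measure: inhibition of Csn5 cleavage, % / Control set: substrate-only high control, full reaction low control / Technique: fluorescence polarization of the substrate / Buffer or medium: Tris/NaCl/DTT buffer, pH 7.5 / Reagent: SCFSkp2-Nedd8OG substrate at 10 nM final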
# Rpn11 block – Rpn11 (PSMD14) deubiquitinase inhibitors, primary screen, biochemical, fluorescence polarization, uHTS; 26S proteasome non-ATPase regulatory subunit 14 (Homo sapiens), O00487; human 26S proteasome, Ub4-pepOG fluorescence polarization; 20S core pre-blocked with epoxomicin; inhibition, % at 20 µM; hit rate 0.59% among 360,000; AID 588493, 2011;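 active = inhibition at 20 µM, scaled to each plate's controls, above about 33%, limit read from the data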
# Rpn11 inh conf – Rpn11 (PSMD14) deubiquitinase inhibitors, confirmation, biochemical, fluorescence polarization, single concentration; shares compounds with Rpn11 block; purified human 26S proteasome, Ub4-pepOG fluorescence polarization; proteasome pretreated with epoxomicin; inhibition, % at 20 µM; hit rate 29% among 1,900
# MMP-2 counter – MMP-2 enzyme inhibition, confirmation, counter-screen for RPN11 inhibitor project, biochemical, fluorescence, single concentration; shares compounds with Rpn11 block; recombinant MMP-2, FRET peptide cleavage fluorescence; inhibition, % at 20 µM; hit rate 4% among 1,900;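 note: human MMP-2 activated beforehand with APMA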
# Target sequence (P08253 whole entry, looked up): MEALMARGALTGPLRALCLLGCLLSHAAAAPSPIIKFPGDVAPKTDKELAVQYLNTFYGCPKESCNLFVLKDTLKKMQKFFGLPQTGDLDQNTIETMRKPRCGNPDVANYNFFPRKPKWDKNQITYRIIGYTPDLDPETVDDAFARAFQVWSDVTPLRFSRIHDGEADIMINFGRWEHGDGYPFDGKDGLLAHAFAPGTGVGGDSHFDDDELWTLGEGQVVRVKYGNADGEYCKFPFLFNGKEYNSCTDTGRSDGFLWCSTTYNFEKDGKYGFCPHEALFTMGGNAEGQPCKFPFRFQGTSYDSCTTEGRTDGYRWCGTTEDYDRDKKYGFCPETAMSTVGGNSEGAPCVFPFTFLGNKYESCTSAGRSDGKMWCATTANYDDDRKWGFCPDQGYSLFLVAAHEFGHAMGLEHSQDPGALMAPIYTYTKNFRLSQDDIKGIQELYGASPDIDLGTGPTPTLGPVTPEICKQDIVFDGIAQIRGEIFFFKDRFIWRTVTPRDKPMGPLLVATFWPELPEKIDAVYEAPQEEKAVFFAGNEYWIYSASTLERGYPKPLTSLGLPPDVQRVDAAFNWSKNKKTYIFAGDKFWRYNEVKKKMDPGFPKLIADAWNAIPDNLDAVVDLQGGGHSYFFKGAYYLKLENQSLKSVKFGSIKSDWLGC
# Thrombin FP – bovine thrombin protease inhibition, confirmation, counter-screen for Rpn11 inhibitor project, biochemical, fluorescence polarization, single concentration. hit rate 13% among 1,900. inhibition, % at 20 µM. shares compounds with Rpn11 block. bovine thrombin cleavage of Ub4-pepOG;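 active = mean inhibition at least 40% at 20 µM, or signal 3 deviations below plate average, so some actives read negative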;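 note: plate controls were thrombin with DMSO for no effect and buffer wells lacking thrombin for full effect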
# * = called active by the depositor; . = no result given. An excerpt weighted towards active compounds, which were near 2% of everything screened. Cut-off read from the data, not from the text of the source, unless noted: active = inhibition above about 40%; inactive = the rest.
SMILES,HNF4A DNA FP,TPT1 inh,SENP1 inh,ATG4B inh,CSN deneddyl inh,Rpn11 block,Rpn11 inh conf,MMP-2 counter,Thrombin FP
O=C(Nc1cc(Cl)ccc1Cl)c1cc(-c2ccco2)on1,11,9,2,3,5,17,.,.,.
CCOC(=O)C1=C(N)n2c(s/c(=C\c3cccnc3)c2=O)=C(C(=O)OC)C1c1cccnc1 (stereo not given),0,-4,1,-2,67*,35*,-16,-7,-23
COc1ccc(Cl)cc1-c1nc(SCC(=O)N(C)C2CCS(=O)(=O)C2)n[nH]1 (stereo not given),2,.,1,-5,2,-4,.,.,.
Cc1nnc(-c2ccco2)c2cn(-c3cccc(Br)c3)nc12,-25,11,7,-6,51,46*,22,22,-4
CCc1nc2cc(NC(=O)C3(C)CCCN(C(C)C)C3)ccc2o1 (stereo not given),1,.,-1,.,0,3,.,.,.
COCCn1c(SCC(=O)Nc2c(C)n(C)n(-c3ccccc3)c2=O)nc2ccccc2c1=O,-2,.,2,1,-1,-5,.,.,.
Cc1cccc(NC(=O)c2sc3nc(-c4ccccc4)cn3c2C)n1,15,18,10,-7,15,55*,9,-29,-7
Cc1ccc2nc(NC(=O)c3ccc(-c4nc5ccccc5s4)s3)sc2c1,69*,-4,-17,-4,52*,152*,-3,-34,-14
C=CCCC(=O)N1C[C@H]2CON(C)[C@H]2C[C@H]1c1cccc(Br)c1,-2,.,4,-11,0,4,.,.,.
COc1ccc(-c2ccc(/C=C3/C(=N)N4C=CSC4=NC3=O)o2)c([N+](=O)[O-])c1,2,15,10,19,-2,41*,3,-13,13
CC(C)C(C(=O)NCC1CCCO1)N(C(=O)CNS(=O)(=O)c1ccccc1)c1ccc(F)cc1 (stereo not given),0,-1,0,-10,-3,0,.,.,.
N#C/C(=C\c1ccc(Sc2nc3ccccc3[nH]2)o1)c1ccccc1,8,3,-15,2,1,0,.,.,.
CCN(Cc1ccccc1)S(=O)(=O)c1ccc(C(=O)N(CCCN(C)C)c2nc3cc(C)cc(C)c3s2)cc1,2,1,2,23,-8,-4,.,.,.
Cc1ccc2nc(CSc3nnc(Cc4cccs4)n3C3CCCCC3)cc(=O)n2c1,-2,-1,-4,-15,0,4,.,.,.
CCOC(=O)c1nnc2cc(-c3ccccc3)nn2c1C,20,-2,0,-1,0,46*,0,-51,-1
CC(=O)Oc1ccc(-c2ccc(C(=O)NCCc3ccc(S(N)(=O)=O)cc3)cc2)cc1,2,-2,-1,-12,-1,48*,11,-16,9
Cn1c2ccccc2c(=O)c2c(=O)n(C3CCCCCC3)c(C3CCCCC3)nc21,67*,.,-1,36,-5,146*,-4,-40,-7
Cc1nc(N2CCCCC2)nc(N2CCCCC2)c1C=O,10,11,-18,9,1,58*,25,-61,-4
CC(C)n1ncc2c(C(=O)Nc3ccc(S(N)(=O)=O)cc3)cc(C3CC3)nc21,64,.,-3,-3,113*,79*,90*,-72,14
CCN(C[C@H]1N[C@@](CC)(C(=O)OC)[C@H]2C(=O)N(C)C(=O)[C@@H]12)C(=O)NC(C)C,0,.,2,-10,-1,-7,.,.,.
Cc1ccc(-n2nnnc2SCC(=O)N2CCc3ccccc3C2)cc1,5,1,-3,36,9,13,.,.,.
Cc1csc(SCC(=O)NC(=O)NCc2ccccc2)n1,-1,-2,-14,-9,0,183*,-10,15,6
O=C1CS/C(=N/N=C/c2ccco2)N1Cc1ccc(F)cc1,10,-1,3,0,0,10,.,.,.
Cc1cccc(C(=O)Nc2ccc(N3CCN(c4ccc(C(F)(F)F)cn4)CC3)nc2)c1,22,-1,-4,-6,1,46*,-9,-39,4
CCN1/C(=C/C(C)=O)Sc2ccc(OC)cc21,3,0,0,-11,5,2,.,.,.
SMILES,HNF4A DNA FP,TPT1 inh,SENP1 inh,ATG4B inh,CSN deneddyl inh,Rpn11 block,Rpn11 inh conf,MMP-2 counter,Thrombin FP
O=C(CCCN1C(=O)/C(=C/c2cccs2)SC1=S)NNC(=O)c1ccncc1,3,2,2,3,12,47*,-7,20,1
COc1ccc(Cl)cc1NC(=O)c1cc(-c2ccco2)on1,19,10,7,5,20,46*,12,-15,2
Cc1nn(-c2ccccc2)c(C)c1C(=O)NNC(=O)C(F)(F)F,3,-3,3,0,2,-8,.,.,.
N#Cc1c(-c2ccccc2)cc(-c2ccccc2)[nH]c1=O,2,-3,-47,10,1,-4,.,.,.
O=C(Nc1ccc(N2CCCC2)cc1)c1cccc(Cl)c1Cl,5,4,4,-8,1,52*,-1,-44,-3
CCS(=O)(=O)C1=NN2C(=N)/C(=C\c3ccc(OC(=O)c4ccco4)c(OC)c3)C(=O)N=C2S1,20,7,-60,8,22,46*,22,-4,19
COc1ccc(Cc2c(N)nc(N)nc2N)cc1,-3,-3,0,0,1,-2,.,.,.
CCc1ccc(OCC(=O)NNC(=O)c2cc(S(=O)(=O)N(C)C)ccc2N2CCCC2)cc1,-1,0,-1,-12,3,44*,56*,17,3
CCN1C[C@@H]2[C@@H]3C(=O)N(C)C(=O)[C@@H]3[C@](C)(C1=O)N2C(=O)c1ccc(C)cc1,3,.,2,-5,-2,3,.,.,.
